Experimental data from ChEMBL document CHEMBL1944532, “Synthesis and evaluation of anticancer activity of some novel 6-aryl-2-(p-sulfamylphenyl)-pyridazin-3(2H)-ones” (Eur J Med Chem, 2012).
Activity calls are given as the source filed them. The rule behind the calls is not given here.

How the values were obtained:
NCI/ADR-RES = assay: Cytotoxicity against human NCI/ADR-RES cells assessed as cell growth at 10 uM after 48 hrs by SRB assay; type: functional; conditions: read-out: Activity
Method in brief: (§1)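 NCI primary single-dose screen at 10^-5 M against the full panel of about 60 human tumor cell lines. Cells were in RPMI-1640 with 5% fetal calf serum and 2 mM L-glutamine and preincubated 24 h. Compound was given in DMSO with 48 h exposure. Growth was estimated by sulforhodamine B protein assay.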

HL-60(TB) = assay: Cytotoxicity against human HL-60(TB) cells assessed as cell growth at 10 uM after 48 hrs by SRB assay; type: functional; conditions: HL-60, 48 h, read-out: Activity
Method in brief: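 NCI primary one-dose screen at 10^-5 M against about 60 human tumor cell lines. Cells pre-incubated 24 h, then compound in DMSO added for 48 h. Cell growth read by sulforhodamine B protein assay.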

SR = assay: Cytotoxicity against human SR cells assessed as cell growth at 10 uM after 48 hrs by SRB assay; type: functional; conditions: read-out: Activity
Method in brief: (§2)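 NCI primary one-dose screen at 10^-5 M against the full panel of about 60 human tumour cell lines, run to the NCI Drug Evaluation Branch protocol.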

LOX IMVI = assay: Cytotoxicity against human LOXIMVI cells assessed as cell growth at 10 uM after 48 hrs by SRB assay; type: functional; conditions: read-out: Activity; method in brief: as §1
IGROV-1 = assay: Cytotoxicity against human IGROV1 cells assessed as cell growth at 10 uM after 48 hrs by SRB assay; type: functional; conditions: IGROV-1, 48 h, read-out: Activity
Method in brief: (§3)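 NCI primary single-dose screen at 10^-5 M against the ~60 human tumour cell line panel. Cells grown in RPMI-1640 with 5% fetal calf serum and 2 mM L-glutamine and pre-incubated 24 h before compound addition. Compound added from DMSO solution with 48 h exposure. Growth read by sulforhodamine B protein staining.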

DU-145 = assay: Cytotoxicity against human DU145 cells assessed as cell growth at 10 uM after 48 hrs by SRB assay; type: functional; conditions: DU-145, 48 h, read-out: Activity; method in brief: as §3
A549 = assay: Cytotoxicity against human A549/ATCC cells after 48 hrs by SRB assay; type: functional; conditions: A549, 48 h
Method in brief: (§4)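 NCI ~60-line panel in RPMI-1640 with 5% fetal calf serum and 2 mM L-glutamine, pre-incubated 24 h. Compound in DMSO tested at five 10-fold concentrations (10^-4 to 10^-8 M) with 48 h continuous exposure. Growth measured by sulforhodamine B protein assay. GI50 (50% net growth inhibition), TGI (total inhibition) and LC50 (50% net cell death) derived from dose-response.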

SK-MEL-2 = assay: Cytotoxicity against human SK-MEL-2 cells assessed as cell growth at 10 uM after 48 hrs by SRB assay; type: functional; conditions: SK-MEL-2, 48 h, read-out: Activity; method in brief: as §2
OVCAR-3 [1] = assay: Cytotoxicity against human OVCAR3 cells after 48 hrs by SRB assay; type: functional; conditions: OVCAR-3, 48 h
Method in brief: (§5)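 NCI five-dose screen on the ~60-line human tumor panel. Cells grown in RPMI-1640 with 5% fetal calf serum and 2 mM L-glutamine, seeded at line-dependent density and preincubated 24 h. Compound added from DMSO at 10-fold dilutions from 10^-4 to 10^-8 M, continuous exposure 48 h. Growth read by sulforhodamine B protein stain. GI50, TGI and LC50 derived per line.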

OVCAR-3 [2] = assay: Cytotoxicity against human OVCAR3 cells assessed as cell growth at 10 uM after 48 hrs by SRB assay; type: functional; conditions: OVCAR-3, 48 h, read-out: Activity; method in brief: as §1
SNB-75 = assay: Cytotoxicity against human SNB75 cells after 48 hrs by SRB assay; type: functional; conditions: SNB-75, 48 h
Method in brief: (§6)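 NCI 60-cell-line five-dose screen. Cells were grown in 1640 medium with 5% fetal calf serum and 2 mM L-glutamine, with inoculum density set by cell line, and pre-incubated 24 h. Compound in DMSO was added at 10^-4 to 10^-8 M (10-fold steps) with 48 h continuous exposure. Growth was read by SRB protein assay, and GI50, TGI and LC50 were derived from dose-response.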

K562 = assay: Cytotoxicity against human K562 cells after 48 hrs by SRB assay; type: functional; conditions: K562, 48 h; method in brief: as §4
SF-295 = assay: Cytotoxicity against human SF295 cells after 48 hrs by SRB assay; type: functional; conditions: SF-295, 48 h; method in brief: as §5
SW-620 = assay: Antitumor activity against human SW620 cells implanted in mouse dosed qd for 4 days by formazan dye-based hollow fiber assay; type: functional, organism-based
Method in brief: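 Cells grown inside polyvinylidene fluoride hollow fibers; each line implanted into both intraperitoneal and subcutaneous compartments in mice. Compound given ip at two doses on a QD x 4 schedule. Fibers then recovered and viable cell mass measured by formazan dye conversion. Scored 2 per dose giving ≥50% reduction in viable cell mass (%T/C 50).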

HCT-116 = assay: Cytotoxicity against human HCT116 cells after 48 hrs by SRB assay; type: functional; conditions: HCT-116, 48 h; method in brief: as §4
SK-OV-3 = assay: Cytotoxicity against human SKOV3 cells after 48 hrs by SRB assay; type: functional; conditions: SK-OV-3, 48 h; method in brief: as §6

Compound: CCc1ccc(-c2ccc(=O)n(-c3ccc(S(N)(=O)=O)cc3)n2)cc1
- growth at 10 µM (NCI/ADR-RES): 1%
- growth at 10 µM (HL-60(TB)): -4.27%
- growth at 10 µM (SR): -11.9%
- growth at 10 µM (LOX IMVI): 55.1%
- growth at 10 µM (IGROV-1): -5.72%
- growth at 10 µM (DU-145): 59.6%
- LC50 (A549): > 100000 nM
- GI50 (A549; read-out: GI50): 2580 nM
- GI50 (A549; read-out: pGI50 (converted)): 2570 nM
- TGI (A549; read-out: pTGI): > 100000 nM
- growth at 10 µM (SK-MEL-2): 1.5%
- LC50 (OVCAR-3 [1]): > 100000 nM
- GI50 (OVCAR-3 [1]; read-out: GI50): 429 nM
- GI50 (OVCAR-3 [1]; read-out: pGI50 (converted)): 427 nM
- TGI (OVCAR-3 [1]; read-out: pTGI): > 100000 nM
- growth at 10 µM (OVCAR-3 [2]): -56.8%
- LC50 (SNB-75): > 100000 nM
- GI50 (SNB-75; read-out: GI50): 1760 nM
- GI50 (SNB-75; read-out: pGI50 (converted)): 1740 nM
- TGI (SNB-75; read-out: pTGI (converted)): 28800 nM
- GI50 (K562; read-out: GI50): 257 nM
- GI50 (K562; read-out: pGI50 (converted)): 257 nM
- CC50 (K562; read-out: pLC50 (the source's name) (converted)): > 100000 nM
- TGI (K562; read-out: pTGI): > 100000 nM
- LC50 (SF-295): 75900 nM
- GI50 (SF-295; read-out: GI50): 554 nM
- GI50 (SF-295; read-out: pGI50 (converted)): 550 nM
- TGI (SF-295; read-out: pTGI (converted)): 17400 nM
- Activity (SW-620): inactive
- LC50 (concentration causing 50% net cell death) (HCT-116): > 100000 nM
- GI50 (HCT-116; read-out: GI50): 535 nM
- GI50 (HCT-116; read-out: pGI50 (converted)): 537 nM
- TGI (HCT-116; read-out: pTGI (converted)): 19100 nM
- LC50 (SK-OV-3): > 100000 nM
- GI50 (SK-OV-3; read-out: GI50): 4020 nM
- GI50 (SK-OV-3; read-out: pGI50 (converted)): 3980 nM
- TGI (SK-OV-3; read-out: pTGI): > 100000 nM
